# According to ChEMBL document CHEMBL4311988, “Identification of novel non-nucleoside vinyl-stilbene analogs as potent norovirus replication inhibitors with a potential host-targeting mechanism” (Eur J Med Chem, 2019):
# Calls of active or inactive are those of the source. The calls are words filed in the database; no cut-off is given here.
# Key:
# [1] = system: Norovirus; experiment: Antiviral activity against human norovirus infected in human HG23 cells assessed as inhibition of viral replication at 10 uM after 3 days by qRT-PCR analysis relative to control; assay type: functional; design: scale not given: the % may be the effect or the level left
# [2] = Cytotoxicity against human HG23 cells assessed as cell viability at 10 uM after 3 days by tetrazolium dye based assay relative to control; settings: read-out: Activity
# Method in brief: (§1)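 HG23 cells were treated with DMSO or compound for 3 days, at 10 μM for single-point testing or across a dose range for CC50. Viability was read with a tetrazolium salt (EZ-CYTOX) reagent. Values are means of the most representative triplicate experiment with standard deviations.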
# [3] = Cytotoxicity against human HG23 cells assessed as reduction in cell viability after 3 days by tetrazolium dye based assay; method in brief: as §1
# [4] = system: Norovirus; experiment: Antiviral activity against human norovirus infected in human HG23 cells assessed as inhibition of viral replication after 3 days by qRT-PCR analysis; assay type: functional, organism-based; settings: HG23, 72 h
# [5] = Therapeutic index, ratio of CC50 for cytotoxicity against human HG23 cells harboring human norovirus replicons to EC50 for antiviral activity against norovirus infected in human HG23 cells; assay type: toxicity, cell-based; settings: read-out: Ratio CC50/EC50
# [6] = system: Norovirus; experiment: Antiviral activity against human norovirus infected in HG23 cells assessed as inhibition of neomycin phosphotransferase protein expression after 3 days by Western blot analysis; assay type: functional, organism-based; settings: HG23, 72 h
# Method in brief: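 HG23 replicon cells were given DMSO or increasing compound concentrations for 3 days. Whole-cell RIPA extracts were quantified by Bradford assay and equal protein amounts run on SDS-PAGE. Blots on PVDF were probed with rabbit anti-neomycin phosphotransferase (1:500), with anti-HSF-1 (1:1000) on blots. EC50 came from dose-response; values are means of a representative triplicate experiment.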
# [7] = system: Norovirus GII.4; experiment: Inhibition of norovirus GII.4 RNA-dependent RNA polymerase using poly(C)RNA as substrate incubated for 10 mins and measured after 15 mins by picogreen staining based assay
# Method in brief: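 Recombinant human norovirus GII.4 Sydney 2012 RdRp (400 ng) was preincubated with compound (10 μM) or DMSO (0.5% v/v) for 10 min at 25 °C. It was then added to 5 μM rGTP, 6 μg/mL poly(C), 2.5 mM MnCl₂, 5 mM DTT, 0.01% BSA and 0.005% Tween 20 in 20 mM Tris-HCl pH 7.5. After 15 min at 25 °C, reactions were stopped with 10 mM EDTA and dsRNA quantified by PicoGreen fluorescence (ex 480/em 520). Two independent experiments were run in triplicate.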
# [8] = Metabolic stability in human liver microsomes assessed as compound remaining at 1 uM preincubated for 5 mins followed by NADPH addition and measured after 30 mins by LC-MS/MS analysis relative to control; assay type: ADME, Microsome; settings: read-out: Stability
# Method in brief: (§2)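 Human or mouse liver microsomes (0.5 mg/ml) in 0.1 M phosphate buffer pH 7.4 were preincubated with compound at 1 μM for 5 min at 37 °C. An NADPH regeneration system was then added or omitted, and incubation continued 30 min at 37 °C. Reactions were stopped with acetonitrile containing internal standard. Parent compound remaining was measured by LC-MS/MS (C18 column, 0.1% formic acid water/acetonitrile).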
# [9] = Metabolic stability in human liver microsomes assessed as compound remaining at 1 uM after 30 mins in absence of NADPH by LC-MS/MS analysis relative to control; assay type: ADME, Microsome; settings: read-out: Stability; method in brief: as §2
# [10] = Metabolic stability in mouse liver microsomes assessed as compound remaining at 1 uM preincubated for 5 mins followed by NADPH addition and measured after 30 mins in presence of NADPH relative to control; assay type: ADME, Microsome; settings: read-out: Stability; method in brief: as §2
# [11] = Metabolic stability in mouse liver microsomes assessed as compound remaining at 1 uM after 30 mins in absence of NADPH by LC-MS/MS analysis relative to control; assay type: ADME, Microsome; settings: read-out: Stability; method in brief: as §2
# [12] = biological target: T1, Heat shock factor protein 1 (Homo sapiens) (UniProt Q00613); experiment: Activation of HSF-1 in human HG23 cells transfected with human norovirus after 72 hrs by dual-luciferase reporter gene assay; assay type: cell-based
# T1 sequence (whole entry): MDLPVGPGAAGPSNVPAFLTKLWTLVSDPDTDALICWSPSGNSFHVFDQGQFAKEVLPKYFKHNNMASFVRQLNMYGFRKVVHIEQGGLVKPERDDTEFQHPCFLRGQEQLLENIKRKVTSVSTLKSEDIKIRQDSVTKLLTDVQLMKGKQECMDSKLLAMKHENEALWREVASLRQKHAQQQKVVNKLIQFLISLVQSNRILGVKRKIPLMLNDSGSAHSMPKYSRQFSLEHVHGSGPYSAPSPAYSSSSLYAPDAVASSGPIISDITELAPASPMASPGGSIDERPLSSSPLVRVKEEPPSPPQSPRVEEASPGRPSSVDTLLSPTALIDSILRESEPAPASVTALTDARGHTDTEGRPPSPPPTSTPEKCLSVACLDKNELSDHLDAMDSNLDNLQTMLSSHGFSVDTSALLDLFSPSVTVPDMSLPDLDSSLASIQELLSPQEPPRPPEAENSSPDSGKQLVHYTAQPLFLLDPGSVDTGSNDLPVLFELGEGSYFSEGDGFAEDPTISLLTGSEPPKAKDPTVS
# Method in brief: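 HG23 cells carrying the NV replicon were transfected with a Cignal finder reporter array and then given DMSO or 10 μM test compound for 72 h. Luciferase activity for each pathway was read with a dual-luciferase reagent.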
Compound,Activity [1] [%],"viability at 72 h, 10 µM [2] [%]",other results
C=Cc1c(OC)cc(/C=C/c2ccc(C(=O)N3CCN(CCO)CC3)cc2)cc1OC,110.4,93.3,–
C=Cc1c(OC)cc(/C=C/c2ccc(C(=O)OCc3ccc(C(F)(F)F)cc3)cc2)cc1OC,58.4,109,–
C=Cc1c(OC)cc(/C=C/c2ccc(C(=O)OCc3ccc(F)cc3)cc2)cc1OC,36,101,–
C=Cc1c(OC)cc(/C=C/c2ccc(C(=O)NCCc3ccncc3)cc2)cc1OC,15.4,100,"CC50 at 72 h [3]: > 100 µM; EC50 [4]: 2 µM; selectivity ratio [5]: > 50; EC50 [6]: 0.71 µM; inhibition [7]: inactive; remaining at 0.5 h, 1 µM [8]: 20%; remaining at 0.5 h, 1 µM [9]: 92.1%; remaining at 0.5 h, 1 µM [10]: 67.7%; remaining at 0.5 h, 1 µM [11]: 88.4%"
C=Cc1ccc(/C=C/c2cc(OC)cc(OC)c2)cc1,77.1,138,–
COc1cc(/C=C/c2cc(OC)cc(OC)c2)cc(OC)c1,119,99.2,–
C=Cc1c(OC)cc(/C=C/c2ccccc2C(F)(F)F)cc1OC,83.2,99.7,–
C=CCNC(=O)c1ccc(/C=C/c2cc(OC)c(C=C)c(OC)c2)cc1,62.4,91.6,–
C=Cc1c(OC)cc(/C=C/c2ccc(C(F)(F)F)cc2)cc1OC,19.4,97.5,CC50 at 72 h [3]: > 10 µM; EC50 [4]: 4.4 µM; selectivity ratio [5]: > 2.2; EC50 [6]: 8 µM
C=Cc1c(OC)cc(/C=C/c2ccc(C(=O)N3CCN(C(C)C)CC3)cc2)cc1OC,55.3,60.5,–
C=Cc1c(OC)cc(/C=C/c2ccc(C(=O)NCc3ccco3)cc2)cc1OC,33.8,109,–
C=Cc1c(OC)cc(/C=C/c2ccc(C(=O)NCCc3ccc(O)cc3)cc2)cc1OC,40.8,103,–
COc1ccc(CCN(C)CCCC(C#N)(c2ccc(OC)c(OC)c2)C(C)C)cc1OC (stereo not given) [VERAPAMIL],–,–,"remaining at 0.5 h, 1 µM [8]: 13.6%"
COc1cc(/C=C/c2cc(OC)c(CCO)c(OC)c2)cc(OC)c1,272.8,99.8,–
OCCc1ccc(/C=C/c2ccccc2)cc1,43.2,101,–
C=Cc1c(OC)cc(/C=C/c2ccc(C(=O)N3CCN(Cc4ccc(OC)cc4)CC3)cc2)cc1OC,30.4,21.5,–
C=Cc1c(OC)cc(/C=C/c2ccc(C(=O)NCCc3ccccn3)cc2)cc1OC,13.5,96.3,"CC50 at 72 h [3]: > 100 µM; EC50 [4]: 1.44 µM; selectivity ratio [5]: > 69; EC50 [6]: 1.97 µM; inhibition [7]: inactive; remaining at 0.5 h, 1 µM [8]: 44.1%; remaining at 0.5 h, 1 µM [9]: > 100%; remaining at 0.5 h, 1 µM [10]: 38.3%; remaining at 0.5 h, 1 µM [11]: 83.1%"
C=Cc1c(OC)cc(/C=C/c2ccc(C(=O)Nc3ccc(C(F)(F)F)cc3)cc2)cc1OC,70.8,92.5,–
C=Cc1c(OC)cc(/C=C\c2ccc(C(=O)N3CCN(Cc4ccc(C(F)(F)F)cc4)CC3)cc2)cc1OC,64.9,90.9,–

Compound,Activity [1] [%],"viability at 72 h, 10 µM [2] [%]",other results
C=Cc1ccc(/C=C/c2ccccc2)cc1,26.5,102,–
C=Cc1c(OC)cc(/C=C/c2ccc(C(=O)OC)cc2)cc1OC,58.2,111,–
C=Cc1c(OC)cc(/C=C/c2ccc(C(=O)OCc3ccccc3)cc2)cc1OC,134.9,106,–
C=Cc1c(OC)cc(/C=C/c2cc(OC)cc(OC)c2)cc1OC,43.4,99.6,–
C=Cc1c(OC)cc(/C=C/c2ccc(C(=O)NCCc3ccccc3)cc2)cc1OC,28.4,99.7,–
C=Cc1c(OC)cc(/C=C/c2cccc(C(F)(F)F)c2)cc1OC,66.6,98.4,–
COc1cc(/C=C/c2cc(O)c(CCO)c(O)c2)cc(OC)c1,200.8,99,–
C=Cc1c(OC)cc(/C=C/c2ccc(F)cc2)cc1OC,38.4,93.2,–
C=Cc1c(OC)cc(/C=C/c2ccc(OCOC)cc2)cc1OC,165.7,97.5,–
CCc1c(OC)cc(/C=C/c2cc(OC)cc(OC)c2)cc1OC,94,69.3,–
C=Cc1c(OC)cc(/C=C/c2ccc(C(=O)O)cc2)cc1OC,81.3,112,–
C=Cc1c(OC)cc(/C=C/c2ccc(C(=O)N3CCN(Cc4ccc(F)cc4)CC3)cc2)cc1OC,12.1,55.7,–
C=Cc1c(OC)cc(/C=C/c2ccc(C(=O)NCCc3c[nH]c4ccccc34)cc2)cc1OC,46.6,106,–
C#CCOC(=O)c1ccc(/C=C/c2cc(OC)c(C=C)c(OC)c2)cc1,71.3,103,–
Brc1ccc(/C=C/c2ccccc2)cc1,54.5,130,–
COc1cc(/C=C/c2cc(OC)c(Br)c(OC)c2)cc(OC)c1,184.9,99.7,–
C[C@@]1(O)[C@H](O)[C@@H](CO)O[C@H]1n1ccc(N)nc1=O,24.8,78.5,CC50 at 72 h [3]: 12.2 µM; EC50 [4]: 4 µM; selectivity ratio [5]: 3.1; EC50 [6]: 4.8 µM; Activity [12]: Active
C=Cc1c(OC)cc(CCc2ccc(C(=O)N3CCN(Cc4ccc(C(F)(F)F)cc4)CC3)cc2)cc1OC,132.1,77.3,–
